Results as given in PMC4377729 (Theranostics, 2015).

Experiments:
[1] = format: in vivo; conditions: 10 nmol (0.4 mg/kg) intravenously, mice, 4 h post-injection
Procedure, shortened: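 Nude mice (about 25 g) were anesthetized with ip ketamine/xylazine, given 10 nmol (0.4 mg/kg) conjugate iv in saline, and imaged 4 h later. Excitation was 745-779 nm light at 14 mW cm-2, with 800-848 nm emission and fixed exposure. SBR is tissue signal over neighbouring muscle or skin. For biodistribution, mice were killed at 30-240 min and organs resected and imaged; n ≥ 3 per time point.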

[2] = in DMSO; cited from earlier work
[3] = previously reported; cited from earlier work

SMILES: CC1(C)C(/C=C/C2=C(Oc3ccc(S(=O)(=O)O)cc3)C(=C/C=C3/N(CCCCS(=O)(=O)O)c4ccc(S(=O)(=O)[O-])cc4C3(C)C)/CCC2)=[N+](CCCCCC(=O)O)c2ccc(S(=O)(=O)O)cc21 [CW800]
- location of NIR fluorescence signal / tissue uptake (in words) [1]: elevated nonspecific background signals in the liver and skin

SMILES: CC1(C)C(/C=C/C=C/C=C/C=C2\N(CCCCS(=O)(=O)[O-])c3ccc4ccccc4c3C2(C)C)=[N+](CCCCS(=O)(=O)[O-])c2ccc3ccccc3c21.[Na+] [ICG]
- QY of calibration standard [2]: 13%

SMILES: CC1(C)C(/C=C/C2=C(Oc3ccc(CCC(=O)NCCC(O)(P(=O)([O-])O)P(=O)(O)O)cc3)C(=C\C=C3/N(CCCCS(=O)(=O)O)c4ccc(S(=O)(=O)O)cc4C3(C)C)/CCC2)=[N+](CCCCS(=O)(=O)O)c2ccc(S(=O)(=O)O)cc21 (stereo not drawn) [Pam78]
- binding to hydroxyapatite (HA) in vitro and in vivo (in words) [3]: rapid and specific binding to hydroxyapatite (HA) in vitro and in vivo
